Source: PubChem (The Scripps Research Institute Molecular Screening Center)
HCV core dimer – inhibitors of HCV core protein dimerization, primary screen, biochemical, TR-FRET, high-throughput; AID 1899, 2009; 300,000 compounds, 0.33% hits; inhibition, % at 5 µM; TR-FRET GST/Flag-core106 dimerization, 1536-well;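 active means inhibition above the mean of all tested compounds plus 3 SD, set per screening campaign, cut at about 45% in these data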
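System – GST-tagged and Flag-tagged HCV core protein residues 1-106 · Repeats – one well for each compound · Technique – TR-FRET 671 and 617 nm emission · Doses – one concentration, 5 µM, in 0.5% DMSO · Times – 4 h, 22.5 °C incubation · Also added – Eu donor and XL665 acceptor anti-tag antibodies · Measure – percent inhibition of core106 dimerization signal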
NS3 helicase inh – inhibitors of HCV NS3 helicase, primary screen, biochemical, Cy5 molecular beacon fluorescence. NS3 helicase DNA unwinding. AID 1800, 2009. 290,000 compounds, 0.56% hits. inhibition, % at 10.9 µM;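 active means inhibition above the mean of all tested compounds plus 3 SD, set per campaign, cut at about 35% in these data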
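Material: hepatitis C virus NS3 helicase domain fragment enzyme; measured by: Cy5 fluorescence, 0 and 60 min reads; control set: DMSO and thioflavine S; incubation: 60 min unwinding reaction at 25 °C after ATP addition; read-out basis: % inhibition from 60/0 min fluorescence ratio, DMSO 0%, thioflavine S 100%; repeats: singlicate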
TAAR1 ag – human TAAR1 agonists, primary screen, Fluo-8 calcium fluorescence, CHO RD-HGA16 cells | Trace amine-associated receptor 1 (Homo sapiens), Q96RJ0 | vehicle wells 0%, saturating PEA agonist 100% | activation, % at 3 µM | 360,000 compounds, 0.99% hits;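 active means activation above the mean activation of all test compounds in the run plus 3 SD, cut at about 38% in these data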
Target sequence (Q96RJ0 whole entry, looked up): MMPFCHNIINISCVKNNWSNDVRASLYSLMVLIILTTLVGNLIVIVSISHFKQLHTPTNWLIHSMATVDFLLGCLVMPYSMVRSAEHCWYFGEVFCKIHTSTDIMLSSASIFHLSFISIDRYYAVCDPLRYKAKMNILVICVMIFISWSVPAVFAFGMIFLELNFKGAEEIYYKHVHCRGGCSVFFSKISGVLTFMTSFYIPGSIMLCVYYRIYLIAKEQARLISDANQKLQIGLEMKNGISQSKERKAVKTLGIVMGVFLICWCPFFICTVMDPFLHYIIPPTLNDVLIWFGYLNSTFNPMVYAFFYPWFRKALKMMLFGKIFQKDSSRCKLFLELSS
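System: CHO-derived RD-HGA16 cells with stable Gα16 and human TAAR1. Times: 17-24 h plating, Fluo-8 75 min 37 °C, 30 min RT. Measured by: calcium-sensitive Fluo-8 signal, excitation 470-495, emission 515-575 nm. Read-out basis: % activation relative to PEA EC100 response. Control set: DMSO and PEA EC100. Repeats: no replicates (n 1).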
TAAR1 antag – human TAAR1 antagonists, primary screen, Fluo-8 calcium fluorescence, CHO RD-HGA16 cells; Trace amine-associated receptor 1 (Homo sapiens), Q96RJ0; inhibition, % at 3 µM; 360,000 compounds, 1.5% hits; antagonist; AID 624466, 2012;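 active means inhibition above a per-plate cutoff, the mean inhibition of test compounds on that plate plus 3 SD, cut at about 49% in these data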
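Test system: hTAAR1-expressing CHO RD-HGA16 cells, Gα16-coupled; Probe or stimulus: EC80 β-phenethylamine stimulus; Compound dosing: single nominal final test compound concentration of 3 µM; Timing: 140 s kinetic read after compound, 140 s after agonist; Signal: Fluo-8 calcium-sensitive fluorescence; Measure: % inhibition of agonist calcium response; Controls: DMSO and EC80 PEA controls.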
rCAG binder – binders of r(CAG) RNA repeats, primary screen, biochemical, fluorescence; 370,000 compounds, 1.3% hits; inhibition, % at 3 µM; r(CAG) RNA repeat, TO-PRO-1 dye displacement fluorescence;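 active means inhibition above the plate cutoff, the mean of all test compounds on that plate plus 3 SD, cut at about 35% in these data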;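 further: higher means more dye released from RNA so lower well fluorescence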
TAAR1 ag confirm – human TAAR1 agonists, retest of hits, confirmation, Fluo-8 calcium fluorescence, CHO RD-HGA16 cells; shares compounds with TAAR1 ag; scaled: DMSO 0%, maximal phenethylamine 100%; activation, % at 3 µM; 2,400 compounds, 82% hits; AID 651783, 2012;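 active means activation above a cutoff set at the run's mean compound activation plus 3 SD, cut at about 39% in these data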
Ga16 nonsel ag – nonselective calcium mobilization agonists, CHO-Ga16 cells, counter-screen for hTAAR1 agonist project, cell-based, fluorescence, CHO-Ga16 parental line | shares compounds with TAAR1 ag | Fluo-8 calcium fluorescence; normalized to maximal ATP response, DMSO zero | activation, % at 3 µM | 2,400 compounds, 50% hits | AID 651787, 2012;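 active means activation above the run cutoff, the mean activation over all tested wells plus 3 SD, cut at about 12% in these data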
TAAR1 desens – TAAR1 desensitization by agonist hits, confirmation, counter-screen for TAAR1 agonist project, cell-based, fluorescence, tachyphylaxis. shares compounds with TAAR1 ag. CHO RD-HGA16 hTAAR1, Fluo-8 calcium, beta-PEA response inhibition. inhibition, % at 3 µM. 2,400 compounds, 46% hits;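 active means inhibition above the run cutoff, the mean inhibition of all test compounds plus 3 SD, cut at about 49% in these data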;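 further: beta-PEA stimulus applied at its EC80; loss of beta-PEA calcium signal after compound pretreatment read as receptor desensitization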
Ga16 antag count – inhibition of ATP-evoked calcium response in CHO-Ga16 cells, counter-screen for TAAR1 agonist project, cell-based, fluorescence | AID 651952, 2012 | CHO-Ga16 ATP-induced calcium, Fluo-8 fluorescence | shares compounds with TAAR1 ag | inhibition, % at 3 µM | 2,400 compounds, 39% hits;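 active means inhibition above the plate's mean compound inhibition plus 3 SD, computed per plate, cut at about 22% in these data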
rCAG binder conf – small molecules binding CAG repeat RNA – biochemical, fluorescence, confirmation; 4,300 compounds, 70% hits; inhibition, % at 3 µM; shares compounds with rCAG binder; AID 652065, 2013; r(CAG) RNA repeat, TO-PRO-1 dye displacement fluorescence;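 active means inhibition above a per-plate cutoff, the mean inhibition of sample wells plus 3 SD, cut at about 35% in these data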;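 further: loss of TO-PRO-1 fluorescence as compound displaces dye from 1x1 AA loop RNA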
DNA CAG counter – displacement of TO-PRO-1 from CAG DNA duplex, counter-screen for rCAG RNA repeat binder project, biochemical, fluorescence, TO-PRO-1 dye, d(CAG) DNA oligo; shares compounds with rCAG binder; 4,300 compounds, 94% hits; inhibition, % at 3 µM; d(CAG) DNA oligo TO-PRO-1 dye displacement;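 active means inhibition above its plate's cutoff, the mean test-well inhibition plus 3 SD, cut at about 4.8% in these data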;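 further: hits displace the dye from DNA and so lower well fluorescence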
Hits are given with their value; n = inactive; x = not tested or not shown. This is a sample that favours compounds with a hit; in the whole collection about 3.7% have one here.

SMILES	HCV core dimer	NS3 helicase inh	TAAR1 ag	TAAR1 antag	rCAG binder	rCAG binder conf	DNA CAG counter	others
COc1ccc(N2C(=O)/C(=C/C=C/c3ccccc3[N+](=O)[O-])C(=O)NC2=S)cc1	x	n	n	n	84	78	44
NC(Cc1cc(O)c(O)cc1O)C(=O)O (stereo not given)	n	x	x	x	x	x	x
COc1cccc(N2C(=O)NC(=O)/C(=C/c3ccc([N+](=O)[O-])s3)C2=O)c1	n	n	n	n	59	43	20
Cc1ccc(S(=O)(=O)NP(=O)(Oc2ccccc2)Oc2ccccc2)cc1	n	n	n	n	40	36	9.7
COC(=O)C1=C(c2ccc(OC(F)(F)F)cc2)C[C@@H]2CC[C@H]1N2C(=O)NCCc1ccccc1	x	x	n	n	n	x	x
Cc1ccc(/C=C2\C(=O)NC(=S)N(c3ccccc3F)C2=O)s1	n	n	n	n	35	n	8.2
O=P(NCc1ccccc1)(Oc1ccccc1)Oc1ccccc1	n	n	n	n	n	x	x
CCOC(=O)[C@]12Cc3c(cc(OC)c(OC)c3OC)[C@H]1N(C(C)C)C(=O)c1ccccc12	x	x	n	n	n	x	x
NCCc1cc(O)c(O)cc1O	x	x	n	n	61	n	14
COc1ccc(/C=C2/C(=O)N(Cc3ccco3)C(=O)N(C(C)C)C2=O)cc1	n	n	n	n	60	77	41
CC12Cc3cn[nH]c3C=C1CCC1C2CCC2(C)C1CCC2(C)O (stereo not given)	x	x	n	n	n	x	x
O=C1NC(=O)N(c2cccc(Cl)c2)C(=O)/C1=C\c1ccc(Sc2nc3ccccc3[nH]2)o1	n	n	118	75	72	50	22	TAAR1 ag confirm=n;Ga16 nonsel ag=32;TAAR1 desens=n;Ga16 antag count=38
O=C(NC1CCCCC1)N1Cc2cc(N3CCOCC3)ccc2-n2nncc2C1	x	x	n	n	n	x	x
C[C@H]1CNCCN1c1ccc(N2CC[C@@H](O)C2)c(C#N)c1	x	x	n	n	n	x	x
Cc1ccc(OP(N)(=O)Oc2ccc(C)cc2)cc1	n	n	n	n	n	x	x
O=P(NS(=O)(=O)c1ccccc1)(Oc1ccccc1)Oc1ccccc1	n	n	n	n	n	x	x
CN(C)c1ccc(/C=C2/C(=O)NC(=O)N(Cc3ccco3)C2=O)cc1	n	n	n	n	n	x	x
O=C1NC(=O)N(Cc2ccccc2)C(=O)/C1=C/C=C/c1ccco1	n	n	n	n	45	n	8.5
COc1ccccc1/C=C1\C(=O)NC(=S)N(c2ccccc2)C1=O	n	n	n	n	n	x	x
CCOc1cccc(N2C(=O)/C(=C/c3ccco3)C(=O)NC2=S)c1	61	n	n	n	69	68	35
CN(C(=O)COC(=O)c1cn(C)c2ccccc12)C1CCCCC1	x	x	n	n	n	x	x
O=P(NS(=O)(=O)c1ccc(Cl)cc1)(Oc1ccccc1)Oc1ccccc1	n	n	n	n	62	59	19
O=C(NCP(=O)(Oc1ccccc1)Oc1ccccc1)OCc1ccccc1	x	x	n	n	69	n	n
COc1ccc(N2C(=O)NC(=O)/C(=C\c3ccc([N+](=O)[O-])s3)C2=O)cc1	n	n	n	n	76	54	21
CC12CCC(=O)C=C1CC(N1CC1)C1C2CCC2(C)C(O)CCC12 (stereo not given)	x	x	n	n	n	x	x
SMILES	HCV core dimer	NS3 helicase inh	TAAR1 ag	TAAR1 antag	rCAG binder	rCAG binder conf	DNA CAG counter	others
CN1CC[C@@H]2CN[C@H](c3ccccc3Br)C[C@@H]21	x	x	n	n	n	x	x
COc1ccccc1N1C(=O)NC(=O)/C(=C/c2ccc([N+](=O)[O-])s2)C1=O	n	n	n	n	84	60	28
COc1ccc(CN2C(=O)NC(=O)/C(=C\c3cc(OC)c(OC)c(OC)c3)C2=O)cc1	n	n	n	n	n	x	x
COc1ccc(CN2C(=O)NC(=O)/C(=C\c3ccco3)C2=O)cc1	n	n	n	n	43	n	12
O=P(NS(=O)(=O)c1ccc(Br)cc1)(Oc1ccccc1)Oc1ccccc1	n	n	n	n	73	63	25
CCOP(=O)(C#CC(C)(C)C)C(C)(O)c1ccccc1 (stereo not given)	n	n	n	n	n	x	x
CS(=O)(=O)c1ccc(C2=C(CNC(=O)c3cccnc3)[C@H]3CC[C@@H](C2)N3Cc2ccco2)cc1	x	x	n	n	n	x	x
Oc1ccc(/C=N/NP(=S)(c2ccccc2)c2ccccc2)c(O)c1O	n	n	n	n	37	56	28
O=C1c2ccccc2-n2nnc(-c3ccccc3)c2C2c3ccccc3CCN12 (stereo not given)	x	x	n	n	n	x	x
CC(C)(C#CC(=O)O)OOC(c1ccccc1)(c1ccccc1)c1ccccc1	n	n	n	n	53	57	20
CC(C)c1ccc(N2C(=O)NC(=O)/C(=C\C=C\c3ccco3)C2=O)cc1	n	n	n	n	44	n	13
Cc1noc(C)c1COc1ccc(C(=O)NCC2(N(C)C)CCCCC2)cc1	x	x	n	n	n	x	x
Cc1cc2c(cc1C)NP(=S)(c1ccccc1)N2	x	x	n	n	n	x	x
CC(C)N1C(=O)/C(=C/C=C/c2ccco2)C(=O)N(Cc2ccco2)C1=O	63	n	n	n	45	n	11
